≈ marks a conversion by molar mass, not a printed value.
How the values were obtained:
[1] = tested on: Pseudomonas aeruginosa; test: Antibacterial activity against Pseudomonas aeruginosa 795 by broth microdilution method; type: functional
[2] = tested on: Escherichia coli; test: Antibacterial activity against Escherichia coli DH10B transfected with pBC SK (-) KPC-2 by broth microdilution method; type: functional
[3] = Inhibition of bacteria KPC-2 assessed as apparent inhibition constant using nitrocefin as substrate
[4] = Binding affinity to bacteria KPC-2 assessed as dissociation constant
[5] = tested on: Acinetobacter baumannii; test: Antibacterial activity against ADC deleted Acinetobacter baumannii transfected with pWH1266 OXA-23 by broth microdilution method; type: functional
[6] = tested on: Acinetobacter baumannii; test: Antibacterial activity against ADC deleted Acinetobacter baumannii by broth microdilution method; type: functional
[7] = tested on: Pseudomonas aeruginosa; test: Synergistic antibacterial activity against Pseudomonas aeruginosa 776 assessed as cefepime MIC at 8 ug/ml by broth microdilution method; type: functional; details: dose 8 µg/ml
[8] = tested on: Pseudomonas aeruginosa; test: Synergistic antibacterial activity against Pseudomonas aeruginosa 715 assessed as cefepime MIC at 8 ug/ml by broth microdilution method; type: functional; details: dose 8 µg/ml
[9] = tested on: Klebsiella pneumoniae; test: Synergistic antibacterial activity against Klebsiella pneumoniae jefferson 1773 producing OXA-181 assessed as meropenem MIC at 8 ug/ml by broth microdilution method; type: functional; details: dose 8 µg/ml
[10] = tested on: Acinetobacter baumannii; test: Antibacterial activity against Acinetobacter baumannii NCTC 13301 producing OXA-23/51 infected in sc dosed Swiss albino mouse administered 1 hr post infection and measured upto 7 days; type: functional; details: NCTC 13301, 168 h, time <= 7 day; for ED50: read-out: PD50
How it was run: (§1)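 Peritonitis model: male and female Swiss albino mice infected intraperitoneally with 3.5×10^5 to 3×10^6 CFU/mouse in 5% hog gastric mucin (lethal to untreated mice within 24 h). […] Survival followed 7 days; PD50/PD90 by probit analysis.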

[11] = tested on: Acinetobacter baumannii; test: Antibacterial activity against Acinetobacter baumannii SL46 producing OXA-23/51 infected in sc dosed Swiss albino mouse administered 1 hr post infection and measured upto 7 days; type: functional; details: SL46, 168 h, time <= 7 day; how it was run: as §1
[12] = tested on: Klebsiella pneumoniae; test: Antibacterial activity against Klebsiella pneumoniae 1084/1957 producing KPC-3 by broth microdilution method; type: functional
[13] = tested on: Klebsiella pneumoniae; test: Antibacterial activity against Klebsiella pneumoniae 935/1884 producing KPC-3 by broth microdilution method; type: functional
[14] = tested on: Acinetobacter baumannii; test: Antibacterial activity against Acinetobacter baumannii NCTC 13303 producing OXA-26/51 infected in sc dosed Swiss albino mouse administered 1 hr post infection and measured upto 7 days; type: functional; details: NCTC 13303, 168 h, time <= 7 day; how it was run: as §1
[15] = tested on: Klebsiella pneumoniae; test: Antibacterial activity against Klebsiella pneumoniae 901/1860 producing KPC-3 by broth microdilution method; type: functional
[16] = tested on: Klebsiella pneumoniae; test: Antibacterial activity against Klebsiella pneumoniae 11978 producing OXA-48 by broth microdilution method; type: functional
[17] = tested on: Klebsiella pneumoniae; test: Antibacterial activity against Klebsiella pneumoniae 977/1916 producing KPC-3 by broth microdilution method; type: functional
[18] = tested on: Klebsiella pneumoniae; test: Antibacterial activity against Klebsiella pneumoniae CAV 1636 producing OXA-181 by broth microdilution method; type: functional
[19] = tested on: Klebsiella pneumoniae; test: Antibacterial activity against Klebsiella pneumoniae 1108/1989 producing KPC-3 by broth microdilution method; type: functional
[20] = tested on: Klebsiella pneumoniae; test: Antibacterial activity against Klebsiella pneumoniae 440/1360 producing KPC-2 by broth microdilution method; type: functional
[21] = tested on: Bacteria
[22] = tested on: Klebsiella pneumoniae; test: Antibacterial activity against Klebsiella pneumoniae NY BS producing OXA-232 by broth microdilution method; type: functional
[23] = tested on: Bacteria; test: Inhibition of bacteria OXA-48 assessed as half life using nitrocefin as substrate
[24] = tested on: Bacteria; remark: listed apart in the source
[25] = tested on: Bacteria; test: Inhibition of bacteria PDC-3 assessed as Koff rate using nitrocefin as substrate incubated for 30 mins
[26] = tested on: Bacteria; test: Inhibition of bacteria KPC-2 assessed as Koff rate using nitrocefin as substrate incubated for 30 mins
[27] = tested on: Klebsiella pneumoniae; test: Antibacterial activity against Klebsiella pneumoniae CAV 1543 producing OXA-48 by broth microdilution method; type: functional
[28] = tested on: Bacteria; test: Inhibition of bacteria OXA-48 assessed as Koff rate using nitrocefin as substrate incubated for 30 mins
[29] = tested on: Acinetobacter baumannii; test: Synergistic antibacterial activity against Acinetobacter baumannii NCTC 13301 producing OXA-23/51 infected in sc dosed Swiss albino mouse assessed as meropenem MIC at 8 ug/ml administered 1 hr post infection and measured upto 7 days; type: functional; details: NCTC 13301, 168 h, dose 8 µg/ml, time <= 7 day
[30] = tested on: Acinetobacter baumannii; test: Antibacterial activity against Acinetobacter baumannii SL46 producing OXA-23/51 infected in sc dosed Swiss albino mouse administered 1 hr post infection and measured upto 7 days; details: SL46, 168 h
[31] = tested on: Acinetobacter baumannii; test: Synergistic antibacterial activity against Acinetobacter baumannii SL46 producing OXA-23/51 infected in sc dosed Swiss albino mouse assessed as meropenem MIC at 8 ug/ml administered 2 hrs post infection and measured upto 7 days; type: functional; details: SL46, 168 h, dose 8 µg/ml, time <= 7 day
[32] = tested on: Acinetobacter baumannii; test: Synergistic antibacterial activity against Acinetobacter baumannii NCTC 13303 producing OXA-26/51 infected in sc dosed Swiss albino mouse assessed as tigecycline MIC at 8 ug/ml administered […] post infection and measured upto 7 days; type: functional; details: NCTC 13303, 168 h, dose 8 µg/ml, time <= 7 day
[33] = tested on: Acinetobacter baumannii; test: Synergistic antibacterial activity against Acinetobacter baumannii NCTC 13301 producing OXA-23/51 infected in sc dosed Swiss albino mouse assessed as tigecycline MIC at 8 ug/ml administered 1 hr post infection and measured upto 7 days; type: functional; details: NCTC 13301, 168 h, dose 8 µg/ml, time <= 7 day
[34] = Inhibition of bacteria OXA-48 assessed as apparent inhibition constant using nitrocefin as substrate
[35] = tested on: Acinetobacter baumannii; test: Synergistic antibacterial activity against Acinetobacter baumannii NCTC 13301 producing OXA-23/51 infected in sc dosed Swiss albino mouse assessed as colistin MIC at 8 ug/ml administered 1 hr post infection and measured upto 7 days; type: functional; details: NCTC 13301, 168 h, dose 8 µg/ml, time <= 7 day
[36] = tested on: Acinetobacter baumannii; test: Synergistic antibacterial activity against Acinetobacter baumannii NCTC 13303 producing OXA-26/51 infected in sc dosed Swiss albino mouse assessed as cefepime MIC at 8 ug/ml administered 1 hr post infection and measured upto 7 days; type: functional; details: NCTC 13303, 168 h, dose 8 µg/ml, time <= 7 day
[37] = Binding affinity to bacteria OXA-48 assessed as dissociation constant
[38] = tested on: Acinetobacter baumannii; test: Antibacterial activity against Acinetobacter baumannii NCTC 13303 producing OXA-26/51 infected in sc dosed Swiss albino mouse administered 1 hr post infection and measured upto 7 days; details: NCTC 13303, 168 h
[39] = tested on: Acinetobacter baumannii; test: Synergistic antibacterial activity against Acinetobacter baumannii SL46 producing OXA-23/51 infected in sc dosed Swiss albino mouse assessed as cefepime MIC at 8 ug/ml administered 1 hr post infection and measured upto 7 days; type: functional; details: SL46, 168 h, dose 8 µg/ml, time <= 7 day
[40] = tested on: Acinetobacter baumannii; test: Synergistic antibacterial activity against Acinetobacter baumannii NCTC 13303 producing OXA-26/51 infected in sc dosed Swiss albino mouse assessed as meropenem MIC at 8 ug/ml administered […] post infection and measured upto 7 days; type: functional; details: NCTC 13303, 168 h, dose 8 µg/ml, time <= 7 day

For `O.O=C(NC1CCNCC1)[C@@H]1CC[C@@H]2CN1C(=O)N2OS(=O)(=O)O` [RELEBACTAM], the MIC [1] was over 16 µg/mL and the MIC [2] was over 16 µg/mL.

Molecule `O=C(NNC(=O)[C@@H]1CC[C@@H]2CN1C(=O)N2OS(=O)(=O)O)[C@@H]1CCNC1` has a Ki [3] of 7800 nM, a Kd [4] of 40 nM and an MIC [5] of 16 µg/mL (≈ 42.4 µM). The MIC [6] was 16 µg/mL (≈ 42.4 µM), the MIC [7] was 0.25 µg/mL and the MIC [8] was 0.25 µg/mL.

For `O=C(NNC(=O)[C@@H]1CC[C@@H]2CN1C(=O)N2OS(=O)(=O)O)[C@@H]1CCCNC1` [ZIDEBACTAM], the Ki [3] was 4500 nM, the Kd [4] was 43 nM and the MIC [9] was at most 0.12 µg/mL. The ED90 [10] was 52.3 mg/kg, the ED50 [10] was 23.2 mg/kg and the ED90 [11] was 52.3 mg/kg. The ED50 ([11]; read-out: PD50) was 23.2 mg/kg, the MIC [12] was over 16 µg/mL and the MIC [13] was over 16 µg/mL. The ED90 [14] was 23.2 mg/kg, the ED50 ([14]; read-out: PD50) was under 23.2 mg/kg and the MIC [7] was 16 µg/mL. It also gave an MIC [15] of over 16 µg/mL, an MIC [16] of over 16 µg/mL and an MIC [17] of over 16 µg/mL. The MIC [18] was over 16 µg/mL and the MIC [19] was over 16 µg/mL.

With `NC(=O)[C@@H]1CC[C@@H]2CN1C(=O)N2OS(=O)(=O)[O-].[Na+]` [AVIBACTAM SODIUM] the MIC [20] was over 16 µg/mL, the T1/2 [21] was 30.4 h and the MIC [6] was 16 µg/mL. It also gave an MIC [22] of over 16 µg/mL, a T1/2 [23] of 16.7 h and a T1/2 [24] of 23.9 h. The K [25] was 8 10^-4/s, the K [26] was 1.4 10^-4/s and the MIC [27] was over 16 µg/mL. For the same molecule, the MIC [16] was over 16 µg/mL, the MIC [18] was over 16 µg/mL and the K [28] was 1.2 10^-5/s.

`N#C[C@@H]1CC[C@@H]2CN1C(=O)N2OS(=O)(=O)[O-].[Na+]` showed an MIC [29] of 1 µg/mL, an ED90 [30] of 66.2 mg/kg and an ED50 ([30]; read-out: PD50) of 24.9 mg/kg. It also gave an MIC [9] of 0.25 µg/mL, an MIC [31] of 64 µg/mL and an ED90 [10] of 23.7 mg/kg. The ED50 [10] was 16.3 mg/kg, the T1/2 [21] was 0.483 h and the T1/2 [23] was 0.217 h. The T1/2 [24] was 0.383 h, the MIC [32] was 1 µg/mL and the MIC [33] was 1 µg/mL. The Ki [34] was 290 nM, the MIC [35] was 1 µg/mL and the MIC [36] was 64 µg/mL. The Kd [37] was 1.4 nM, the ED90 [38] was 49.4 mg/kg and the ED50 ([38]; read-out: PD50) was 24 mg/kg. For the same molecule, the MIC [39] was over 512 µg/mL, the MIC [1] was over 16 µg/mL and the MIC [8] was over 16 µg/mL. For the same molecule, the MIC [2] was over 16 µg/mL, the MIC [40] was 256 µg/mL and the K [28] was 9 10^-4/s.
